Measured values as given in ChEMBL document CHEMBL1255475, “Mutant prevention concentrations of four carbapenems against gram-negative rods” (2010).
In brackets after ≈: the same amount, converted by molar mass.

Tests used:
Assay type in all cases: functional
Acinetobacter baumannii [1] = assay: Antibacterial activity against Acinetobacter baumannii A885 assessed as mutant prevention concentration after overnight incubation
Acinetobacter baumannii [2] = assay: Antibacterial activity against Acinetobacter baumannii A891 assessed as mutant prevention concentration after overnight incubation
Acinetobacter baumannii [3] = assay: Antibacterial activity against Acinetobacter baumannii A894 assessed as mutant prevention concentration after overnight incubation
Klebsiella pneumoniae [4] = assay: Antibacterial activity against beta-lactamase-negative Klebsiella pneumoniae E362 assessed as mutant prevention concentration after overnight incubation
Klebsiella pneumoniae [5] = assay: Antibacterial activity against beta-lactamase-negative Klebsiella pneumoniae E418 assessed as mutant prevention concentration after overnight incubation
In short: (§1)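 Overnight growth on blood trypticase soy agar (35°C, air) was resuspended in 0.9% saline and counted on drug-free Mueller-Hinton agar. […] Colonies were retested by agar dilution to confirm mutants. MPC was the lowest concentration preventing resistant-mutant growth.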

Klebsiella pneumoniae [6] = assay: Antibacterial activity against beta-lactamase-positive ESBL-positive Klebsiella pneumoniae E476 assessed as mutant prevention concentration after overnight incubation; in short: as §1
Klebsiella pneumoniae [7] = assay: Antibacterial activity against beta-lactamase-positive ESBL-negative Klebsiella pneumoniae E509 assessed as mutant prevention concentration after overnight incubation; in short: as §1
Klebsiella pneumoniae [8] = assay: Antibacterial activity against beta-lactamase-positive ESBL-negative Klebsiella pneumoniae E474 assessed as mutant prevention concentration after overnight incubation; in short: as §1
Klebsiella pneumoniae [9] = assay: Antibacterial activity against beta-lactamase-positive ESBL-negative Klebsiella pneumoniae E479 assessed as mutant prevention concentration after overnight incubation; in short: as §1
Klebsiella pneumoniae [10] = assay: Antibacterial activity against beta-lactamase-positive ESBL-negative Klebsiella pneumoniae E473 assessed as mutant prevention concentration after overnight incubation; in short: as §1
Klebsiella pneumoniae [11] = assay: Antibacterial activity against beta-lactamase-negative Klebsiella pneumoniae E420 assessed as mutant prevention concentration after overnight incubation; in short: as §1
Klebsiella pneumoniae [12] = assay: Antibacterial activity against beta-lactamase-positive ESBL-positive Klebsiella pneumoniae E453 assessed as mutant prevention concentration after overnight incubation; in short: as §1
Pseudomonas aeruginosa [13] = assay: Antibacterial activity against Pseudomonas aeruginosa P319 assessed as mutant prevention concentration after overnight incubation
Pseudomonas aeruginosa [14] = assay: Antibacterial activity against Pseudomonas aeruginosa P365 assessed as mutant prevention concentration after overnight incubation
Pseudomonas aeruginosa [15] = assay: Antibacterial activity against Pseudomonas aeruginosa P349 assessed as mutant prevention concentration after overnight incubation
Pseudomonas aeruginosa [16] = assay: Antibacterial activity against Pseudomonas aeruginosa P363 assessed as mutant prevention concentration after overnight incubation
Pseudomonas aeruginosa [17] = assay: Antibacterial activity against Pseudomonas aeruginosa P326 assessed as mutant prevention concentration after overnight incubation
Acinetobacter baumannii [18] = assay: Antibacterial activity against Acinetobacter baumannii A928 assessed as mutant prevention concentration after overnight incubation
Acinetobacter baumannii [19] = assay: Antibacterial activity against Acinetobacter baumannii A908 assessed as mutant prevention concentration after overnight incubation
Escherichia coli [20] = assay: Antibacterial activity against beta-lactamase-negative Escherichia coli E345 assessed as mutant prevention concentration after overnight incubation
Escherichia coli [21] = assay: Antibacterial activity against beta-lactamase-negative Escherichia coli E350 assessed as mutant prevention concentration after overnight incubation
Escherichia coli [22] = assay: Antibacterial activity against beta-lactamase-positive ESBL-negative Escherichia coli E412 assessed as mutant prevention concentration after overnight incubation; in short: as §1
Escherichia coli [23] = assay: Antibacterial activity against beta-lactamase-positive ESBL-positive Escherichia coli E450 assessed as mutant prevention concentration after overnight incubation; in short: as §1
Escherichia coli [24] = assay: Antibacterial activity against beta-lactamase-positive ESBL-positive Escherichia coli E452 assessed as mutant prevention concentration after overnight incubation; in short: as §1
Escherichia coli [25] = assay: Antibacterial activity against beta-lactamase-positive ESBL-positive Escherichia coli E460 assessed as mutant prevention concentration after overnight incubation; in short: as §1
Klebsiella pneumoniae [26] = assay: Antibacterial activity against beta-lactamase-negative Klebsiella pneumoniae E359 assessed as mutant prevention concentration after overnight incubation
Klebsiella pneumoniae [27] = assay: Antibacterial activity against beta-lactamase-negative Klebsiella pneumoniae E361 assessed as mutant prevention concentration after overnight incubation
Klebsiella pneumoniae [28] = assay: Antibacterial activity against beta-lactamase-positive ESBL-negative Klebsiella pneumoniae E472 incubated up to 7 days by agar dilution method; settings: E472, 168 h
Klebsiella pneumoniae [29] = assay: Antibacterial activity against beta-lactamase-positive ESBL-negative Klebsiella pneumoniae E479 incubated up to 7 days by agar dilution method; settings: E479, 168 h
In short: (§2)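 MPC determination: overnight cultures on blood trypticase soy agar at 35°C in air were resuspended in 0.9% saline, and CFU were counted on drug-free Mueller-Hinton agar. […] Growth was retested by agar dilution to confirm mutants. MPC was the lowest concentration preventing resistant-mutant growth.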

Klebsiella pneumoniae [30] = assay: Antibacterial activity against beta-lactamase-positive ESBL-negative Klebsiella pneumoniae E473 incubated up to 7 days by agar dilution method; settings: E473, 168 h
Klebsiella pneumoniae [31] = assay: Antibacterial activity against beta-lactamase-positive ESBL-positive Klebsiella pneumoniae E478 incubated up to 7 days by agar dilution method; settings: E478, 168 h
Klebsiella pneumoniae [32] = assay: Antibacterial activity against beta-lactamase-positive ESBL-positive Klebsiella pneumoniae E453 incubated up to 7 days by agar dilution method; settings: E453, 168 h
In short: (§3)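 MIC by CLSI agar dilution, with quality-control strains in each run. Beta-lactamase status was set by 30 μg cefazolin Kirby-Bauer disk diffusion. ESBL status was set by cefotaxime and ceftazidime disks (30 μg) with and without clavulanic acid (10 μg).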

Klebsiella pneumoniae [33] = assay: Antibacterial activity against beta-lactamase-positive ESBL-negative Klebsiella pneumoniae E507 incubated up to 7 days by agar dilution method; settings: E507, 168 h; in short: as §2
Klebsiella pneumoniae [34] = assay: Antibacterial activity against beta-lactamase-positive ESBL-negative Klebsiella pneumoniae E511 incubated up to 7 days by agar dilution method; settings: E511, 168 h
Escherichia coli [35] = assay: Antibacterial activity against beta-lactamase-negative Escherichia coli E347 incubated up to 7 days by agar dilution method; settings: E347, 168 h
Escherichia coli [36] = assay: Antibacterial activity against beta-lactamase-negative Escherichia coli E350 […] by agar dilution method
Escherichia coli [37] = assay: Antibacterial activity against beta-lactamase-positive ESBL-negative Escherichia coli E412 incubated up to 7 days by agar dilution method; settings: E412, 168 h; in short: as §3
Escherichia coli [38] = assay: Antibacterial activity against beta-lactamase-negative Escherichia coli E424 […] by agar dilution method
Escherichia coli [39] = assay: Antibacterial activity against beta-lactamase-positive ESBL-positive Escherichia coli E456 incubated up to 7 days by agar dilution method; settings: E456, 168 h; in short: as §3
Escherichia coli [40] = assay: Antibacterial activity against beta-lactamase-positive ESBL-positive Escherichia coli E459 incubated up to 7 days by agar dilution method; settings: E459, 168 h; in short: as §3
Escherichia coli [41] = assay: Antibacterial activity against beta-lactamase-positive ESBL-positive Escherichia coli E451 incubated up to 7 days by agar dilution method; settings: E451, 168 h; in short: as §3
Escherichia coli [42] = assay: Antibacterial activity against beta-lactamase-positive ESBL-positive Escherichia coli E460 incubated up to 7 days by agar dilution method; settings: E460, 168 h; in short: as §3
Klebsiella pneumoniae [43] = assay: Antibacterial activity against beta-lactamase-negative Klebsiella pneumoniae E359 incubated up to 7 days by agar dilution method; settings: E359, 168 h
Klebsiella pneumoniae [44] = assay: Antibacterial activity against beta-lactamase-negative Klebsiella pneumoniae E362 incubated up to 7 days by agar dilution method; settings: E362, 168 h

Compound: C[C@@H](O)[C@H]1C(=O)N2C(C(=O)O)=C(SCCNC=N)C[C@H]12 [IMIPENEM ANHYDROUS]
- MPC (Acinetobacter baumannii [1]): 8 µg/mL
- MPC (Acinetobacter baumannii [2]): 1 µg/mL
- MPC (Acinetobacter baumannii [3]): 1 µg/mL
- MPC (Klebsiella pneumoniae [4]): 1 µg/mL
- MPC (Klebsiella pneumoniae [5]): 4 µg/mL
- MPC (Klebsiella pneumoniae [6]): >16 µg/mL
- MPC (Klebsiella pneumoniae [7]): >32 µg/mL
- MPC (Klebsiella pneumoniae [8]): 16 µg/mL
- MPC (Klebsiella pneumoniae [9]): 32 µg/mL
- MPC (Klebsiella pneumoniae [10]): 16 µg/mL
- MPC (Klebsiella pneumoniae [11]): 0.25 µg/mL
- MPC (Klebsiella pneumoniae [12]): 0.5 µg/mL
- MPC (Pseudomonas aeruginosa [13]): 32 µg/mL
- MPC (Pseudomonas aeruginosa [14]): 16 µg/mL
- MPC (Pseudomonas aeruginosa [15]): 32 µg/mL
- MPC (Pseudomonas aeruginosa [16]): 32 µg/mL
- MPC (Pseudomonas aeruginosa [17]): 32 µg/mL
- MPC (Acinetobacter baumannii [18]): 1 µg/mL
- MPC (Acinetobacter baumannii [19]): 1 µg/mL
- MPC (Escherichia coli [20]): 0.5 µg/mL
- MPC (Escherichia coli [21]): 2 µg/mL
- MPC (Escherichia coli [22]): 1 µg/mL
- MPC (Escherichia coli [23]): 0.5 µg/mL
- MPC (Escherichia coli [24]): 0.5 µg/mL
- MPC (Escherichia coli [25]): 0.5 µg/mL
- MPC (Klebsiella pneumoniae [26]): 1 µg/mL
- MPC (Klebsiella pneumoniae [27]): 1 µg/mL

Compound: C[C@@H](O)[C@H]1C(=O)N2C(C(=O)O)=C(S[C@@H]3CN[C@H](C(=O)N(C)C)C3)[C@H](C)[C@H]12 [MEROPENEM]
- MIC (Klebsiella pneumoniae [28]): 4 µg/mL (≈ 10.4 µM)
- MIC (Klebsiella pneumoniae [29]): 8 µg/mL (≈ 20.9 µM)
- MIC (Klebsiella pneumoniae [30]): 2 µg/mL (≈ 5.22 µM)
- MIC (Klebsiella pneumoniae [31]): 2 µg/mL (≈ 5.22 µM)
- MIC (Klebsiella pneumoniae [32]): 0.06 µg/mL (≈ 0.156 µM)
- MIC (Klebsiella pneumoniae [33]): 4 µg/mL (≈ 10.4 µM)
- MIC (Klebsiella pneumoniae [34]): 4 µg/mL (≈ 10.4 µM)
- MIC (Escherichia coli [35]): 0.03 µg/mL (≈ 0.0782 µM)
- MIC (Escherichia coli [36]): 0.03 µg/mL (≈ 0.0782 µM)
- MIC (Escherichia coli [37]): 0.06 µg/mL (≈ 0.156 µM)
- MIC (Escherichia coli [38]): 0.03 µg/mL (≈ 0.0782 µM)
- MIC (Escherichia coli [39]): 0.03 µg/mL (≈ 0.0782 µM)
- MIC (Escherichia coli [40]): 0.03 µg/mL (≈ 0.0782 µM)
- MIC (Escherichia coli [41]): 0.03 µg/mL (≈ 0.0782 µM)
- MIC (Escherichia coli [42]): 0.03 µg/mL (≈ 0.0782 µM)
- MIC (Klebsiella pneumoniae [43]): 0.06 µg/mL (≈ 0.156 µM)
- MIC (Klebsiella pneumoniae [44]): 0.06 µg/mL (≈ 0.156 µM)
- MPC (Acinetobacter baumannii [1]): 8 µg/mL
- MPC (Acinetobacter baumannii [2]): 2 µg/mL
- MPC (Acinetobacter baumannii [3]): 2 µg/mL
- MPC (Klebsiella pneumoniae [4]): 0.125 µg/mL
- MPC (Klebsiella pneumoniae [5]): 0.125 µg/mL
- MPC (Klebsiella pneumoniae [6]): >64 µg/mL
- MPC (Klebsiella pneumoniae [7]): >64 µg/mL
- MPC (Klebsiella pneumoniae [8]): 16 µg/mL
- MPC (Klebsiella pneumoniae [9]): 32 µg/mL
- MPC (Klebsiella pneumoniae [10]): 16 µg/mL
- MPC (Klebsiella pneumoniae [11]): 0.06 µg/mL
- MPC (Klebsiella pneumoniae [12]): 0.5 µg/mL
- MPC (Pseudomonas aeruginosa [13]): 8 µg/mL
- MPC (Pseudomonas aeruginosa [14]): 8 µg/mL
- MPC (Pseudomonas aeruginosa [15]): 16 µg/mL
- MPC (Pseudomonas aeruginosa [16]): >8 µg/mL
- MPC (Pseudomonas aeruginosa [17]): 64 µg/mL
- MPC (Acinetobacter baumannii [18]): 4 µg/mL
- MPC (Acinetobacter baumannii [19]): 4 µg/mL
- MPC (Escherichia coli [20]): 0.06 µg/mL
- MPC (Escherichia coli [21]): 0.06 µg/mL
- MPC (Escherichia coli [22]): 0.25 µg/mL
- MPC (Escherichia coli [23]): 0.06 µg/mL
- MPC (Escherichia coli [24]): 0.06 µg/mL
- MPC (Escherichia coli [25]): 0.06 µg/mL
- MPC (Klebsiella pneumoniae [26]): 0.125 µg/mL
- MPC (Klebsiella pneumoniae [27]): 0.125 µg/mL
